A selection: hits, their analogues and other compounds. The true share with any hit is near 4.6%.
UCH37 DUB inh: inhibitors of human UCH37 deubiquitinase, primary screen, biochemical, Ub-AMC cleavage, fluorescence; Ubiquitin carboxyl-terminal hydrolase isozyme L5 (Homo sapiens), Q9Y5K5; purified proteasome/UCH37; inhibition, % (no concentration beside the values); 330,000 compounds, 0.33% hits;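 active = mean inhibition over replicate wells above about 20%, limit read from the data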;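 note: 0% = compound-free wells with enzyme and 100% = wells lacking proteasome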
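Material: human UCH37 enzyme supplied as purified proteasome complex. Measure: % inhibition of Ub-AMC cleavage fluorescence. Medium: pH 7.4 Tris-HCl (50 mM) with ovalbumin, ATP-MgCl2, DTT. Times: 30 min preincubation with enzyme, 25 min cleavage at room temperature. Detection: AMC fluorescence intensity at 355/460 nm.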
Rtt109 Vps75: inhibitors of C. albicans Rtt109/Vps75 HAT, primary screen, biochemical, ThioGlo CoA-SH fluorescence, plate reader; purified Rtt109/Vps75, 4 h; inhibition, % at 34.9 µM; 330,000 compounds, 0.16% hits;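 active = inhibition of at least 50% in every replicate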
PfM18AAP inh-1: PfM18AAP inhibitors, malaria aminopeptidase, primary screen, biochemical, QFRET, recombinant enzyme | H-Glu-NHMec fluorogenic cleavage | inhibition, % at 7.35 µM | M18 aspartyl aminopeptidase (Plasmodium falciparum 3D7) | 290,000 compounds, 1.2% hits;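 active = inhibition above the campaign mean inhibition over all tested compounds plus 3 SD, cut at about 28% in these data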;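 note: 0% = plate median of test compound wells and 100% = 2 mM ZnCl2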
ALR H2O2 inh: inhibitors of human ALR sulfhydryl oxidase, primary screen, biochemical, H2O2 detection, HRP-luminol luminescence, single point; FAD-linked sulfhydryl oxidase ALR (Homo sapiens), P55789; purified ALR, DTT oxidation; inhibition, % (no concentration beside the values); 290,000 compounds, 3.8% hits; AID 485317, 2010;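 active = mean replicate inhibition above about 79%, with every replicate also reaching it, limit read from the data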
FAS TE block: FAS thioesterase domain inhibitors, primary screen, biochemical, fluorescence intensity, uHTS; recombinant FAS-TE, OMFH fluorogenic substrate, fluorescence endpoint; inhibition, % at 15 µM; 360,000 compounds, 0.67% hits;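 active = compounds whose normalised, plate-corrected inhibition of enzyme fluorescence in the single-dose primary screen is 50% or more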;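 note: 0% = DMSO with enzyme and 100% = substrate without enzyme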
Target sequence (P49327 whole entry, looked up, the tested form may be a part): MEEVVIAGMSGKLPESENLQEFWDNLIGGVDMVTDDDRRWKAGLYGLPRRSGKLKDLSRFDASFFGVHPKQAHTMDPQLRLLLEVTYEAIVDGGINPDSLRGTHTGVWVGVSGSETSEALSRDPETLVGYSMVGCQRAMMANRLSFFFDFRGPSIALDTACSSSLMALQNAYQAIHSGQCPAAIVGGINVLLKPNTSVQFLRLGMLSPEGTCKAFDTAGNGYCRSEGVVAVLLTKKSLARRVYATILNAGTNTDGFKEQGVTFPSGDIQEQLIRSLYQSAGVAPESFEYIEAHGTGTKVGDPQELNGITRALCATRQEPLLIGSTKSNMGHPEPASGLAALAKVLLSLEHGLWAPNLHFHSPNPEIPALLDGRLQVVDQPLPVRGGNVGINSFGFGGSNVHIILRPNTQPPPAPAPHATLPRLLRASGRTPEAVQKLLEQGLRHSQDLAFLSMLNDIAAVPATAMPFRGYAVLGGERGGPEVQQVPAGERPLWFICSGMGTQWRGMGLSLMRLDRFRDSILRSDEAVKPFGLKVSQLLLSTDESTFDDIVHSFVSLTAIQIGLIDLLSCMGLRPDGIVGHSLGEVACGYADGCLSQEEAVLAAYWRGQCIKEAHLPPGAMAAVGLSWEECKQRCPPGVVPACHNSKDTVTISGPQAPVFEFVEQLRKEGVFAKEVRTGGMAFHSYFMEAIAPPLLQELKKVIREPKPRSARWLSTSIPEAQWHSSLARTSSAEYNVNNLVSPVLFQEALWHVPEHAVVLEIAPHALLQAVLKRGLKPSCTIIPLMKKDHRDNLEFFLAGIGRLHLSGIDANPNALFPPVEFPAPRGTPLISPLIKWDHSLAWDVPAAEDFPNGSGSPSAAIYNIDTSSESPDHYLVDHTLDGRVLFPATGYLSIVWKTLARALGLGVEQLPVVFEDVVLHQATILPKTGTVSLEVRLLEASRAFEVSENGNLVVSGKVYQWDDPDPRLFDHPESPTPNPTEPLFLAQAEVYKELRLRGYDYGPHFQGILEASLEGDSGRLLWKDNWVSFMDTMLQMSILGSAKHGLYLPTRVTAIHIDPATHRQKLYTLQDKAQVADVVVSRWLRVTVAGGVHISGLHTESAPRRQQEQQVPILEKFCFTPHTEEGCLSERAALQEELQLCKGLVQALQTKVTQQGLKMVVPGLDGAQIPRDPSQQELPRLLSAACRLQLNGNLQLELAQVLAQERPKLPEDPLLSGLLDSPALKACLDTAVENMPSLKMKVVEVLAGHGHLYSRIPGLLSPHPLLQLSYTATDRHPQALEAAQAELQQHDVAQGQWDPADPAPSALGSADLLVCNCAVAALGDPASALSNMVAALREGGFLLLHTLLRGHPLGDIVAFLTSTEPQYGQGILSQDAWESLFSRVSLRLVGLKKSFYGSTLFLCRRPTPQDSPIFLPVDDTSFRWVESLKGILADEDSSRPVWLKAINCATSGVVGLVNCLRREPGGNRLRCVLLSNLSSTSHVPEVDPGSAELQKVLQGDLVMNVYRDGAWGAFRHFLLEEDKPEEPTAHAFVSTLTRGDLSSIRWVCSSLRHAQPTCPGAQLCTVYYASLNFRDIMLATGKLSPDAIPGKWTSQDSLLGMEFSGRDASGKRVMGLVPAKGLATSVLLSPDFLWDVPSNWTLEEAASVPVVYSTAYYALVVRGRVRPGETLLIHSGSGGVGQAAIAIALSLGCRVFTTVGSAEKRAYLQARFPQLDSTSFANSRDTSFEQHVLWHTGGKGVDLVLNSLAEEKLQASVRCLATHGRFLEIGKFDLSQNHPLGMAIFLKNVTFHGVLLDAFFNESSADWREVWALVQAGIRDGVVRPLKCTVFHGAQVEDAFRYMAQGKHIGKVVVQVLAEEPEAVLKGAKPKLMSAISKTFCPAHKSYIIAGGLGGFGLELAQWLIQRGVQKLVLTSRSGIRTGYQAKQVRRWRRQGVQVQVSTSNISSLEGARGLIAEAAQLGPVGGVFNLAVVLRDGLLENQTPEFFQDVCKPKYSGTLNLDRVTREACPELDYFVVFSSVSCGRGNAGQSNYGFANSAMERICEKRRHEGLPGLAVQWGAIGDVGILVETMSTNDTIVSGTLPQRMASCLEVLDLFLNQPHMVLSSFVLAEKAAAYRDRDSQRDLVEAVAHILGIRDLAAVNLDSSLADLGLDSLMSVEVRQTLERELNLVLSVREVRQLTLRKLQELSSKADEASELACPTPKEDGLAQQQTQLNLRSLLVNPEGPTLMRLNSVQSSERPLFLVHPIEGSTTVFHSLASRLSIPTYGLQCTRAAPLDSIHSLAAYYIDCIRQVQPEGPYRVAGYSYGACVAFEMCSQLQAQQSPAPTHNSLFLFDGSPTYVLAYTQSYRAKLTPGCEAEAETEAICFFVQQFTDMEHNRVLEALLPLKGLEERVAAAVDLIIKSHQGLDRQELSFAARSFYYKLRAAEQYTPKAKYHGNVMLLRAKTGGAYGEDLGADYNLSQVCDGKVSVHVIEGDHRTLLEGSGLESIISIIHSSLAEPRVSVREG
HDAC3 inhib: HDAC3 deacetylase inhibitors, primary screen, biochemical, fluorescence, cell-free homogeneous; inhibition, % at 8.3 µM; Histone deacetylase 3 (Homo sapiens), O15379; 320,000 compounds, 0.15% hits; AID 2718, 2010; recombinant HDAC3, fluorogenic peptide/trypsin coupled; in the data active = inhibition above about 26%, passing the limit was not always enough
PfM18AAP inh-2: PfM18AAP inhibitors, malaria aminopeptidase, confirmation, biochemical, QFRET, recombinant enzyme, triplicate; H-Glu-NHMec fluorogenic cleavage; 2,400 compounds, 28% hits; shares compounds with PfM18AAP inh-1; AID 2170, 2009; inhibition, % at 7.35 µM;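 active = mean inhibition over replicate wells above the hit cutoff set for the earlier primary screen, cut at about 29% in these data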;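 note: 0% = median of test compound wells and 100% = 2 mM ZnCl2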
CTSL1 confirm: cathepsin L1 inhibitors, retest, confirmation, counter-screen for PFM18AAP inhibitor project, biochemical, QFRET, triplicate. shares compounds with PfM18AAP inh-1. purified cathepsin L1, Z-Leu-Arg-MCA fluorescence. inhibition, % at 5.96 µM. 2,400 tested, under 10 active. AID 2178, 2009;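 active = average inhibition across replicates above the hit cutoff set in the earlier primary screen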;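 note: 0% = median of test compound wells and 100% = Z-Phe-Ala-diazomethylketone 1 µM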
The depositor's hits bear a star; · = not tested or not shown; ! = not confirmed by another sample.

SMILES	UCH37 DUB inh	Rtt109 Vps75	PfM18AAP inh-1	ALR H2O2 inh	FAS TE block	HDAC3 inhib	PfM18AAP inh-2	CTSL1 confirm
CCOc1cc(/C=N/Nc2nnc(C)n2N)ccc1OC(C)=O	·	-6.4	33.5*	14.4	1.1	4.1	-59.0	-0.1
COc1cccc(C(=O)/C=C/Nc2cc(C)ccc2O)c1	0.7	13.7	68.5*	·	10.5	10.4	-24.2	2.9
COc1ccc(C=NNC(=O)c2ccc(Cl)cc2)cc1Cn1cc(Cl)cn1	0.6	·	·	·	·	·	·	·
COCCCNC(=S)N/N=C/c1ccc(O)cc1O	·	4.1	35.8*	69.7	-0.6	6.5	7.0	-0.2
O=C(CN1CCN(S(=O)(=O)c2ccc(Br)cc2)CC1)c1ccc(O)c(O)c1	4.9	6.7	71.9*	96.3*	-3.5	2.0	40.1*	-1.3
Cc1cc(C)nc(N=C(NC(=O)Nc2ccc(Cl)c(Cl)c2)Nc2cccc(Cl)c2)n1	0.6	·	·	·	·	·	·	·
CCOC(=O)CN1NC2(CCCC(C)C2)NC1=S (centres undefined)	2.5	3.3	42.9*	-1.1	-5.6	5.7	-51.8	-0.8
CC(C)(C)c1ccc(O)c(N=Cc2cc3c(cc2[N+](=O)[O-])OCO3)c1	·	-2.9	36.3*	-10.9	0.6	-0.7	89.9*	1.0
O=C(CSc1nnnn1-c1ccc(F)cc1)c1ccc(O)c(O)c1	5.2	6.0	47.4*	97.5*	-1.2	9.6	28.1*	-5.1
COc1cc(C=NNC(=O)C(C)Nc2n[nH]c(=O)[nH]c2=O)cc(OC)c1O (centres undefined)	-0.4	·	·	·	·	·	·	·
COc1cc(C=NNC(=O)Cc2cccs2)c([N+](=O)[O-])cc1OC	5.7	·	·	·	·	·	·	·
Cc1ccc(C=Nn2c(-c3ccncc3)n[nH]c2=S)cc1	0.6	·	·	·	·	·	·	·
O=C(CCC(=O)OCC(=O)c1ccc([N+](=O)[O-])cc1)Nc1ccccc1Cl	2.5	74.9*	40.0*	11.3	-0.8	4.5	-5.8	-21.2
O=[N+]([O-])c1cc([N+](=O)[O-])c2cccnc2c1Oc1ccccc1O	9.0	15.6	83.7*	-0.4	15.4	9.0	59.7*	4.1
Cc1ccccc1/C=N/N1C(=O)CSC1=S	·	0.2	34.9*	31.1	-4.7	9.4	-9.2	2.6
O=C(ON=Cc1ccc(N2CCCCC2)c([N+](=O)[O-])c1)c1ccc(Cl)cc1Cl	-1.6	·	·	·	·	·	·	·
COc1ccc(NC(=O)COC(=O)c2ccc3ccccc3n2)cc1OC	1.4	-0.3	·	-2.7	-4.2	-5.8	·	·
O=C(NN=C/C(Cl)=C/c1ccccc1)c1ccc2c(c1)OCO2	0.3	·	·	·	·	·	·	·
CCCCOC(=O)c1sc2nc(N3CCOCC3)c3c(c2c1N)CC(C)(C)OC3	-202.3	-2.3	-4.4	1.7	1.3	-6.8	·	·
CC(C)NC(=O)CSc1nnc2sc3ccccc3n12	1.3	-7.3	-4.1	·	-7.2	·	·	·
CN1/C(=C\C(=O)COC(=O)c2ccc(O)c(O)c2)C(C)(C)c2ccccc21	-9.5	·	45.3*	98.8*	·	-4.3	6.2	-2.2
CCn1c(=O)n(CC)c2cc(N3CCCC3)c(NC(=O)c3c(F)cccc3F)cc21	4.7	14.9	35.2*	98.8*	-1.8	4.4	-20.2	1.9
OCC(O)/C=N/Nc1nc2ccccc2s1 (centres undefined)	·	·	33.0*	·	-1.2	2.6	2.8	-1.6
CCn1c(-c2cc(-c3ccccc3)sc2N)n[nH]c1=S	-2.7	1.5	41.0*	98.5*	1.2	5.5	8.3	3.6
C[n+]1ccc(CC2C(=[N+]([O-])[O-])C=Nc3ncnn32)cc1 (centres undefined)	5.5	1.5	31.8*	·	-4.3	·	-10.5	5.6
SMILES	UCH37 DUB inh	Rtt109 Vps75	PfM18AAP inh-1	ALR H2O2 inh	FAS TE block	HDAC3 inhib	PfM18AAP inh-2	CTSL1 confirm
CCOc1cc(CNc2ccc(N3CCN(C(C)=O)CC3)cc2)cc(Br)c1OC	2.3	12.0	15.7	·	6.6	·	·	·
O=S(=O)(c1ccc(NC(=S)N2CCN(c3ccc(O)cc3)CC2)cc1)N1CCOCC1	2.0	2.0	33.7*	99.3*	-4.5	7.0	2.2	-4.9
Cc1ccc(S(=O)(=O)N=C(c2ccc(F)cc2)N(C)C)cc1	1.0	·	·	·	·	·	·	·
CC1(C)Cc2c(c(N3CCOCC3)nc3sc(C(=O)N4CCCCC4)c(N)c23)CO1	-118.7	12.2	33.5*	·	0.5	·	-5.8	2.4
COc1cc(C=NNC(=O)C(=O)NCC2CCCO2)cc(Cl)c1O (centres undefined)	10.3	·	·	·	·	·	·	·
Cc1c(Cl)c([N+](=O)[O-])nn1CCCC(=O)Nc1cccnc1	3.9	26.1	4.2	-53.9	-0.7	3.5	·	·
CCNc1nc(NCC)nc(NN=Cc2cc(OC)c(OC)c(OC)c2)n1	8.6	·	·	·	·	·	·	·
CN(C)c1ccc(CNc2ncn[nH]2)cc1	0.7	-1.7	36.9*	74.2	-2.0	-3.9	-8.9	-1.5
CCNC(=O)COc1cccc(C(=O)NCc2ccccc2)c1	6.2	0.2	0.5	-6.4	-10.0	-10.0	·	·
O=C(NC1=NCCS1)c1ccccc1Cl	5.1	-1.5	2.4	·	-3.9	2.2	·	·
O=C(COc1ccccc1)NCc1n[nH]c(=S)n1-c1ccccc1	0.7	-3.5	41.7*	33.2	-2.6	-2.6	10.9	-1.8
CC(C)c1ccc(S(=O)(=O)Nc2ccc(O)c(Sc3ncn[nH]3)c2)cc1	3.5	0.3	57.8*	98.7*	-44.3	4.1	30.8*	-0.6
CC1CCN(C(=S)c2ccccc2O)CC1	4.1	6.9	-50.7	0.3	-11.7	2.9	·	·
O=C(Nc1ccc(Cl)cc1Cl)Nn1cnnc1	2.5	-18.4	82.5*	-7.0	-23.6	-6.3	76.8*	-2.4
Nc1ccc(C(=O)O)c(O)c1	-1.7	2.5	32.5*!	-3.6	-4.6	-0.4	-22.7	-1.2
Oc1ccc(N2CCN(c3ncnc4sc(-c5ccccc5)cc34)CC2)cc1	-1.4	13.1	43.5*	·	18.1	·	9.9	0.1

Screens as filed in PubChem BioAssay.
